Key:
HEK-293T = experiment: Cytotoxicity against HEK293T cells assessed as reduction in cell viability up to 400 uM after 48 hrs by CellTiter-Glo assay; format: cell-based; conditions: human
Summary of the method: (§1)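 HEK293T and HepG2 cells grown in high-glucose DMEM with non-essential amino acids, 10 mM HEPES, penicillin/streptomycin and 10% heat-inactivated FBS. Cells were harvested with trypsin and plated; compound was pin-transferred 3 h later. Incubation was 48 h, then CellTiter-Glo luminescence was read. Controls were DMSO (negative) and a cytotoxic aminoketone (positive). Quadruplicates, three independent runs, normalized to controls, nonlinear regression.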

[1] = target: Voltage-gated inwardly rectifying potassium channel KCNH2 (Homo sapiens, UniProt Q12809); experiment: Displacement of [3H]-dofetilide from human ERG expressed in HEK cell membranes at >10 uM after 60 to 90 mins by scintillation counting
Voltage-gated inwardly rectifying potassium channel KCNH2, sequence (Q12809 whole entry): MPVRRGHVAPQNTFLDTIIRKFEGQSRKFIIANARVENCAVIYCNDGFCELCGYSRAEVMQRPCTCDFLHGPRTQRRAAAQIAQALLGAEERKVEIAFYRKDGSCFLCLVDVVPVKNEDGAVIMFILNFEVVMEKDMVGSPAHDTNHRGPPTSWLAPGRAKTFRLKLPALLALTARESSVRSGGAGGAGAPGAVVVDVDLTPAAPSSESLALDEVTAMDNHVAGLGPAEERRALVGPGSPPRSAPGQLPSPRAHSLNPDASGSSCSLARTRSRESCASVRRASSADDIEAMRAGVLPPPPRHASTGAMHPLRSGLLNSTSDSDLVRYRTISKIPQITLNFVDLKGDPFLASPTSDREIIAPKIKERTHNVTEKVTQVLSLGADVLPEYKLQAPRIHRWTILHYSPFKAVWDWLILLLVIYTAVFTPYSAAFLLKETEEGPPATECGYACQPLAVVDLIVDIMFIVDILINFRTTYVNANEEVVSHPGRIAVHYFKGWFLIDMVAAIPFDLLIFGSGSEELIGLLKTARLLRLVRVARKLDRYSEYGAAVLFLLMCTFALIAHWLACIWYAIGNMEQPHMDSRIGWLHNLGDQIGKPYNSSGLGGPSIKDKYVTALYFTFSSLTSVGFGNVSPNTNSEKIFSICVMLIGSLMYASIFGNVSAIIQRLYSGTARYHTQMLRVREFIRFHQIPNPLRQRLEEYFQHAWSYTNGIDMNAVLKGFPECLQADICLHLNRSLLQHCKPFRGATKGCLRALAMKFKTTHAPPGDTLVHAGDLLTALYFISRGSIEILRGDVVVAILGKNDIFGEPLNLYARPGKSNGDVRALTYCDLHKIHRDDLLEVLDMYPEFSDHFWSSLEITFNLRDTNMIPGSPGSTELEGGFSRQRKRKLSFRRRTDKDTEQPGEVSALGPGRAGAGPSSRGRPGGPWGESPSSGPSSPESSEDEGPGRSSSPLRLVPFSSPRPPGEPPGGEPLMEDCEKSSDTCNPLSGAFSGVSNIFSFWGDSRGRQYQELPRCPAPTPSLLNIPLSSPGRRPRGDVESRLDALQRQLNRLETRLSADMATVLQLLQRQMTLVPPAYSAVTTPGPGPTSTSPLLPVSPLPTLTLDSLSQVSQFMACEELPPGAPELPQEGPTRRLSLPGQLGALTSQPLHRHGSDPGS

HepG2 = experiment: Cytotoxicity against human HepG2 cells assessed as reduction in cell viability up to 400 uM after 48 hrs by CellTiter-Glo assay; format: cell-based; conditions: hepg2, 48 h; summary of the method: as §1
Liver = experiment: Half life in mouse liver microsomes at 10 uM by LC-MS/MS analysis; format: ADME, microsome
Summary of the method: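 Compound at 10 μM final was preincubated 5 min at 37 °C with NADPH regenerating system in phosphate buffer, pH 7.4. Human or mouse liver microsomes (0.5 mg/mL protein) were added to start the reaction. Samples were taken at 0 (no microsomes) and 10–60 min and measured by LC-MS/MS against an internal standard. Half-life = 0.693/k, with k the slope of ln peak-area ratio versus time. Three experiments, each in duplicate.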

[2] = Metabolic stability in mouse liver microsomes assessed as parent compound remaining at 10 uM after 60 mins by LC-MS analysis; format: ADME, microsome; conditions: read-out: Stability
Summary of the method: (§2)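 The 60 min samples of the microsomal incubation (10 μM compound, human or mouse liver microsomes at 0.5 mg/mL, NADPH regenerating system, 37 °C) were analysed by LC-MS. Detection used SIM mode with dual ESI/APCI ionization, calibrated to the retention times and masses of the parent and its O-demethylated metabolites. Peak intensities were measured.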

[3] = Drug metabolism in human liver microsomes assessed as CYP450 mediated-O-demethylated 8-chloro-2-(3-hydroxyphenyl)-2H-pyrazolo[4,3-c]quinolin-3(5H)-one metabolite formation after 60 mins by LC-MS analysis; format: ADME; conditions: 1 h
Summary of the method: (§3)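 The 60-min samples from the human or mouse liver microsome incubations (10 µM compound, 0.5 mg/mL protein, NADPH regenerating system, 37 °C, pH 7.4) were run on LC-MS in SIM mode with dual ESI/APCI ionization. The method was calibrated to each component's retention time and mass, and the peak intensities of the parent and O-demethylated metabolites were measured.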

Mus musculus [4] = experiment: Neurotoxicity in Swiss Webster mouse assessed as induction of motor impairment at 40 mg/kg administered via oral gavage measured after 10 to 60 mins by rotarod method; format: toxicity, organism-based; conditions: in vivo
Summary of the method: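 Female mice were given a single oral gavage dose of 40 mg/kg, either in 50% PBS/40% propylene glycol/10% DMSO or, for poorly soluble compounds, in 2% polyethylene glycol plus 2.5% hydroxymethyl cellulose. Rotarod performance was tested 10, 30 and 60 min after dosing, with diazepam 5 mg/kg as positive control.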

[5] = Drug metabolism in mouse liver microsomes assessed as CYP450 mediated-O-demethylated 8-chloro-2-(3-hydroxyphenyl)-2H-pyrazolo[4,3-c]quinolin-3(5H)-one metabolite formation after 60 mins by LC-MS analysis; format: ADME; conditions: 1 h; summary of the method: as §3
[6] = Metabolic stability in human liver microsomes assessed as parent compound remaining at 10 uM after 60 mins by LC-MS analysis; format: ADME, microsome; conditions: read-out: Stability; summary of the method: as §2
Mus musculus [7] = experiment: Neurotoxicity in Swiss Webster mouse assessed as induction of motor impairment at 5 mg/kg administered via oral gavage measured after 10 to 60 mins by rotarod method; format: toxicity, organism-based; conditions: in vivo
Summary of the method: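 Female Swiss Webster mice were given diazepam 5 mg/kg by oral gavage as the positive control. Rotarod performance was tested 10, 30 and 60 min after dosing.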

[8] = Drug metabolism in human liver microsomes assessed as CYP450 mediated-O-demethylated 7-hydroxy-2-(6-hydroxypyridin-3-yl)-2H-pyrazolo[4,3-c]quinolin-3(5H)-one metabolite formation after 60 mins by LC-MS analysis; format: ADME; conditions: 1 h; summary of the method: as §3
[9] = Drug metabolism in human liver microsomes assessed as CYP450 mediated-O-demethylated 7-hydroxy-2-[6-(trideuteriomethoxy)-3-pyridyl]-5H-pyrazolo[4,3-c]quinolin-3-one metabolite formation after 60 mins by LC-MS analysis; format: ADME; conditions: 1 h; summary of the method: as §3
[10] = Drug metabolism in mouse liver microsomes assessed as CYP450 mediated-O-demethylated 7-hydroxy-2-[6-(trideuteriomethoxy)-3-pyridyl]-5H-pyrazolo[4,3-c]quinolin-3-one metabolite formation after 60 mins by LC-MS analysis; format: ADME; conditions: 1 h; summary of the method: as §3
[11] = Drug metabolism in mouse liver microsomes assessed as CYP450 mediated-O-demethylated 7-hydroxy-2-(6-hydroxypyridin-3-yl)-2H-pyrazolo[4,3-c]quinolin-3(5H)-one metabolite formation after 60 mins by LC-MS analysis; format: ADME; conditions: 1 h; summary of the method: as §3
[12] = Drug metabolism in mouse liver microsomes assessed as CYP450 mediated-O-demethylated 2-(6-hydroxypyridin-3-yl)-7-methoxy-2H-pyrazolo[4,3-c]quinolin-3(5H)-one metabolite formation after 60 mins by LC-MS analysis; format: ADME; conditions: 1 h; summary of the method: as §3
[13] = Drug metabolism in human liver microsomes assessed as CYP450 mediated-O-demethylated 2-(6-hydroxypyridin-3-yl)-7-methoxy-2H-pyrazolo[4,3-c]quinolin-3(5H)-one metabolite formation after 60 mins by LC-MS analysis; format: ADME; conditions: 1 h; summary of the method: as §3

For `[2H]C([2H])([2H])Oc1cccc(-n2nc3c4cc(Cl)ccc4[nH]cc-3c2=O)c1`, which Activity (HEK-293T) is on record?
The Activity was “Non-Toxic”.

What about the “inhibition (INH)” value [1] of the same molecule?
Its value is “Not Active”.

What about the Activity (HepG2) of the same molecule?
The Activity was “Non-Toxic”.

What about the t1/2 (Liver) of the same molecule?
The t1/2 was 2.8 h.

What about the remaining at 1 h, 10 µM [2] of the same molecule?
The remaining at 1 h, 10 µM was 76.6%.

And the Drug metabolism [3]?
The Drug metabolism was “Metabolite_Detected”.

And the Activity (Mus musculus [4])?
Its Activity is “Non-Toxic”.

And the Drug metabolism [5]?
Its Drug metabolism is “Metabolite_Detected”.

What about the remaining at 1 h, 10 µM [6] of the same molecule?
Its remaining at 1 h, 10 µM is 93%.

For `CN1C(=O)CN=C(c2ccccc2)c2cc(Cl)ccc21` [DIAZEPAM], which Activity (Mus musculus [7]) is on record?
The Activity was “Toxic”.

Which Drug metabolism [8] does the source give for `[2H]C([2H])([2H])Oc1ccc(-n2nc3c4ccc(OC)cc4[nH]cc-3c2=O)cn1` here?
The Drug metabolism was “Metabolite_Detected”.

What about the “inhibition (INH)” value [1] of the same molecule?
The value was “Not Active”.

What about the Drug metabolism [9] of the same molecule?
Its Drug metabolism is “Metabolite_Detected”.

And the Drug metabolism [10]?
The Drug metabolism was “Metabolite_Detected”.

What about the Drug metabolism [11] of the same molecule?
Its Drug metabolism is “Metabolite_Detected”.

And the Drug metabolism [12]?
Its Drug metabolism is “Metabolite_Detected”.

And the remaining at 1 h, 10 µM [2]?
Its remaining at 1 h, 10 µM is 92.4%.

And the Activity (Mus musculus [4])?
The Activity was “Non-Toxic”.

And the remaining at 1 h, 10 µM [6]?
Its remaining at 1 h, 10 µM is 92.6%.

What about the Drug metabolism [13] of the same molecule?
Its Drug metabolism is “Metabolite_Detected”.

— ChEMBL document CHEMBL4033790, “Design and Synthesis of Novel Deuterated Ligands Functionally Selective for the γ-Aminobutyric Acid Type A Receptor (GABAAR) α6 Subtype with Improved Metabolic Stability and Enhanced Bioavailability” (J Med Chem, 2018)
